ASAP1 GAP inh: inhibitors of human ASAP1 ArfGAP activity, primary screen, biochemical, fluorescence polarization | ASAP1-stimulated ARF1 GTP hydrolysis, GDP FP detection | AID 624377, 2012 | Arf-GAP with SH3 domain, ANK repeat and PH domain-containing protein 1 (Homo sapiens), … | 360,000 compounds, 0.19% hits | inhibition, % at 16.5 µM; in the data active = inhibition above about 25%;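 note: 0% = vehicle with enzyme and substrate and 100% = no enzyme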
Target sequence (Q9ULH1 325-724 limits assumed): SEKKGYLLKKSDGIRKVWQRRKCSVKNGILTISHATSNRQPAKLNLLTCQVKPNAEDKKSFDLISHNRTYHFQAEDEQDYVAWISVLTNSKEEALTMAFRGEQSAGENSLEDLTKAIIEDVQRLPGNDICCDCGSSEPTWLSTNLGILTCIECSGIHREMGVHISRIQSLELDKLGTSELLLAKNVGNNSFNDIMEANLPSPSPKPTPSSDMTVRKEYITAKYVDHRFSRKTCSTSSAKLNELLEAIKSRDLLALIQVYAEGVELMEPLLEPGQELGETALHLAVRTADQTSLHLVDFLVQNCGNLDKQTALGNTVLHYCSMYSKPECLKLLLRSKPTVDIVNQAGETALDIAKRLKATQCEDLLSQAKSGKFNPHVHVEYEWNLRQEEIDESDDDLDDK
ARFGAP1 inh: inhibitors of rat ARFGAP1 GAP activity, primary screen, biochemical, fluorescence polarization, GDP tracer; ADP-ribosylation factor GTPase-activating protein 1 (Rattus norvegicus), Q62848; Arfgap1-stimulated ARF1 GTP hydrolysis, GDP FP detection; inhibition, % at 16.5 µM; 360,000 compounds, 0.26% hits; AID 651572, 2012;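 active = inhibition above a per-plate limit, mean inhibition of low control wells plus 3 SD, cut at about 25% in these data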;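 note: 0% = DMSO wells with enzyme and 100% = wells lacking Arfgap1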
Target sequence (Q62848 1-136 limits assumed): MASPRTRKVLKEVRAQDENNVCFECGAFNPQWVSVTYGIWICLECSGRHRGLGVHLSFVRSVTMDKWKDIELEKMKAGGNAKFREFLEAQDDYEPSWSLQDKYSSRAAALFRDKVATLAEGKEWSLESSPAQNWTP
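Assay system: purified rat His6-Arfgap1 residues 1-136 (GAP domain); Reagent: human Δ17 ARF1 bound to GTP; Dosing: 16.5 µM single point, 1.26% DMSO; Times: GTP hydrolysis reaction 2 h at 25 °C; Signal: FP, GDP Alexa 633 tracer displaced from anti-GDP antibody, 620/688 nm; Measure: % inhibition from polarization.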
esBAF inh: Bmi1 luciferase reporter increase in mESCs, primary screen, esBAF inhibitor project, mouse ES cells, Bmi1 luciferase knock-in, single point; 24 h; 100% = twice the neutral-well signal; reporter increase, % at 12.5 µM; 350,000 compounds, 2% hits; in the data active = activation above about 40%; inconclusive = no clear call, values can overlap the other calls;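 note: 0% = median of the plate's neutral control wells and 100% = double that signal; a rise in the Bmi1 reporter signal indicates esBAF inhibition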
SMARCA2 act: SMARCA2 (BRM) function activators, primary screen, cell-based, luminescence, high throughput; MG213 cells, MMTV-luciferase reporter, dexamethasone, overnight; activation, % at 9.1 µM; 370,000 compounds, 1% hits; in the data active = activation above about 7.8%;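 note: 0% = vehicle wells and 100% = reference activator wells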
Starred values were filed as active, the others as inactive; ? = inconclusive; · = no result shown. Rows were chosen to be rich in hits. Some 2.6% of all compounds tested hit in one or more screens of this group.

SMILES | ASAP1 GAP inh | ARFGAP1 inh | esBAF inh | SMARCA2 act
C[C@H]1CN([C@@H](C)CO)C(=O)c2cc(NS(=O)(=O)c3cn(C)cn3)ccc2O[C@H]1CN(C)S(C)(=O)=O | · | · | -4 | ·
S=C(Nc1ccc(Cl)cc1Cl)NC1CCCCC1 | 7 | 11 | 84* | 5
COc1ccc(N2CCN(C(=O)C3Cc4ccccc4CN3C(=O)c3ccccc3)CC2)cc1 (configuration not stated) | -11 | 6 | 72* | -1
C/C=C/c1ccc([C@@H]2[C@@H](CO)N(C(C)=O)[C@H]2CN(CC(C)C)C(C)=O)cc1 | · | · | 4 | ·
N#CCC(=O)Nc1ccc(C(=O)OCC(=O)c2c[nH]c3ccccc23)cc1 | 2 | 7 | 24 | 7.9*
N/C(=N\OC(=O)c1ccc(Br)cc1)c1cccc([N+](=O)[O-])c1 | 2 | -16 | 72* | 1
COc1cc(C)ccc1OCCCOc1ccccc1Br | 6 | 11 | 52* | 6
CN1CCN(NC(=O)c2cccc(S(=O)(=O)N3CCCCCC3)c2)CC1 | -14 | 6 | -1 | -2
CC(C)NC(=O)Nc1ccc2c(c1)CC(=O)N([C@H](C)CO)C[C@@H](C)[C@H](CN(C)Cc1ccc(Oc3ccccc3)cc1)O2 | · | · | -2 | ·
O=C(Nc1ccc(Cl)cc1)Nc1cccnc1 | 6 | 2 | 34 | 3
O=C(Nc1ccc(Cl)cc1F)c1cccc2ccccc12 | -7 | -8 | 47* | 3
COc1cc(/C=N\Nc2nc3ccccc3o2)cc(OC)c1OC | 7 | -3 | 51* | 0
Oc1sc(C=Nc2ccccc2)c2ccccc12 | 11 | 15 | 77* | 4
COc1cccc(-c2ccc3c(c2)[C@@H]2[C@@H](CCN2C(=O)c2ccccn2)[C@H](CO)N3)c1 | · | · | 30 | ·
C[C@H]1CN([C@@H](C)CO)C(=O)c2cc(NC(=O)CCCN(C)C)ccc2O[C@H]1CN(C)S(C)(=O)=O | · | · | -2 | ·
CC1CCC(NC(=O)c2ccc(NC(=O)CC3SC(N4CCCC4)=NC3=O)cc2)CC1 (configuration not stated) | -1 | 0 | 66* | 5
CC(C)C#Cc1cnc2c(c1)C(=O)N([C@H](C)CO)C[C@H](C)[C@@H](CN(C)C(=O)Cc1ccncc1)O2 | · | · | -3 | ·
COC(=O)c1ccc2nc(NC(=O)C(C)C)sc2c1 | -8 | 8 | · | 0
CC(C)(C)NC(=S)NNC(=O)c1ccc2ncccc2c1 | -4 | -3 | 57* | 4
Brc1ccc(-c2nc(N/N=C/c3cccnc3)c3ccccc3n2)cc1 | 0 | 8 | · | 7
CN(C)C(=O)[C@H]1[C@H](CO)[C@H]2Cn3c(ccc(C4=CCCCC4)c3=O)[C@H]2N1Cc1ccccn1 | · | · | -1 | ·
CN=c1nc(-c2ccccc2)n(-c2ccccc2)s1 | 3 | 4 | 55* | 1
O=C(c1[nH]ncc1-c1ccccc1)C1CO1 (configuration not stated) | -7 | -1 | · | 3
Cc1ccc(C(=O)Nc2nc(=O)n(C(=O)c3ccccc3C)s2)cc1 | -6 | -1 | 60* | 1
Cc1cc(OCCn2cnc3ccccc3c2=O)ccc1[N+](=O)[O-] | 4 | 5 | · | -2
SMILES | ASAP1 GAP inh | ARFGAP1 inh | esBAF inh | SMARCA2 act
O=C(C[C@H]1C[C@@H]2c3cc(NC(=O)C4CCOCC4)ccc3O[C@@H]2[C@H](CO)O1)NCC(F)(F)F | · | · | -3 | ·
CC(=O)Nc1ccc(-c2csc(NC(=O)CCNC(=O)c3ccco3)n2)cc1 | 8 | -5 | 2 | -2
CCCNC(=O)Nc1ccc2c(c1)C(=O)N(C)C[C@H](OC)[C@@H](C)CN(Cc1ccc(-c3ccccn3)cc1)[C@@H](C)CO2 | · | · | 97* | ·
COc1cc(C)ccc1OCc1cc(C(=O)NC(C)Cn2cncn2)no1 (configuration not stated) | 0 | 1 | 78* | 1
COc1ccc(O)c(C(=O)c2cnn(C(=O)c3cccc(N(C)C)c3)c2)c1 | -4 | 5 | · | 5
CN(C)c1ccc(-c2csc(C(O)c3ccc(F)c(F)c3)n2)cc1 (configuration not stated) | -11 | 13 | 45* | 0
COC(=O)c1ccc(CSc2nc(N)cc(N)n2)cc1 | 4 | -2 | 52* | 2
CC(=O)c1ccc(OCc2cc(C(=O)N(C)Cc3ccccn3)no2)cc1 | 4 | -3 | 104* | 2
COCC(=O)N(C)C[C@H]1Oc2cc(-c3ccc(OC)cc3)ccc2S(=O)(=O)N([C@@H](C)CO)C[C@H]1C | · | · | -2 | ·
C[C@@H]1CCCCO[C@@H](CN(C)Cc2ccccc2)[C@H](C)CN([C@@H](C)CO)C(=O)c2cc(NS(=O)(=O)c3cccs3)ccc2O1 | · | · | -1 | ·
COC(=O)c1c(NC(=O)c2ccoc2C)sc2c1CCC2 | 12 | -14 | · | 1
Cc1noc(C)c1NC(=O)Nc1cccc2c1O[C@H](CN(C)S(=O)(=O)c1ccccc1)[C@@H](C)CN([C@@H](C)CO)C2=O | · | · | 2 | ·
CC(C)(C)c1csc(NC(=O)c2ccc(Cl)s2)n1 | 14 | -6 | 94* | 0
CCS(=O)(=O)N1CCCC(c2nc(-c3cccc(OC)c3)no2)C1 (configuration not stated) | -3 | -12 | 67* | 4
Cc1cccc(Cc2cnc(NC(=O)C3=NCCN3)s2)c1 | 9 | -1 | -2 | 4
CC(C)NC(=O)N[C@H]1CC[C@H](CCNC(=O)C2CCCC2)O[C@@H]1CO | · | · | -2 | ·
CCCC#Cc1ccc2c(c1)O[C@H](CN(C)C(=O)COC)[C@@H](C)CN([C@@H](C)CO)S2(=O)=O | · | · | 4 | ·
Cc1cccc(/C=C/c2ccccc2)n1 | -7 | 19 | 51* | 1
CSc1ccccc1OCc1cc(C(=O)NCCc2ccco2)no1 | 0 | 0 | 65* | 3
O=C(NCCC1=CCCCC1)c1cnc2n(c1=O)CCS2 | -3 | 0 | 46* | 7
Cn1c(NCc2ccccc2Cl)nc2ccccc21 | -9 | -3 | ? | 4
O=C(NCC[C@@H]1CC[C@@H](NC(=O)c2ccc3c(c2)OCO3)[C@H](CO)O1)Nc1ccc(Cl)cc1 | · | · | 63* | ·
COc1ccc(S(=O)(=O)N(C)C[C@@H]2Oc3ccc(NS(C)(=O)=O)cc3CC(=O)N([C@@H](C)CO)C[C@H]2C)cc1 | · | · | -6 | ·
O=C(Nc1ncc(Cc2ccccc2Cl)s1)C1CCCO1 (configuration not stated) | -5 | 2 | 71* | 4
C[C@H]1CN([C@@H](C)CO)C(=O)c2cc(NC(=O)CCCN(C)C)ccc2O[C@H]1CN(C)Cc1ccc(C(F)(F)F)cc1 | · | · | -7 | ·
SMILES | ASAP1 GAP inh | ARFGAP1 inh | esBAF inh | SMARCA2 act
O=C(Nc1cccnc1)c1ccc([N+](=O)[O-])o1 | 8 | 2 | 2 | 7.8*
C[C@H](CO)N1C[C@H](C)[C@@H](CN(C)C(=O)C2CCC2)Oc2ncc(C#CCc3ccccc3)cc2C1=O | · | · | 1 | ·
O=C(Nc1ccc2oc(-c3ccncc3)nc2c1)c1ccccc1F | -6 | -4 | 39 | 1
C[C@@H]1CCCCO[C@@H](CN(C)C(=O)Nc2ccc(F)cc2)[C@@H](C)CN([C@@H](C)CO)C(=O)c2cc(NC(=O)CCC(F)(F)F)ccc2O1 | · | · | -1 | ·
CCCCc1nnc(NC(=O)c2ccc3c(=O)n4c(nc3c2)CCC4)s1 | -3 | 5 | 1 | -2
Cc1ccc(-c2nc3ccc(NS(=O)(=O)c4ccccc4)cc3[nH]2)o1 | 8 | 3 | 78* | 3
CCc1ccc(NC(=O)NC2CCCCCCC2)cc1 | 3 | 16 | 58* | 6
O=C(Nc1ccccc1)Nc1cccc(Cl)c1 | 16 | -4 | 52* | -2
